Reference: ChEMBL document CHEMBL4819122, “Novel 4-(piperazin-1-yl)quinolin-2(1H)-one bearing thiazoles with antiproliferative activity through VEGFR-2-TK inhibition” (Bioorg Med Chem, 2021)
Active and inactive are the calls of the source. The rule behind the calls is not given here.

Experiments:
T47D [1] = assay: Induction of apoptosis in human T47D cells assessed as early apoptotic cells after 24 hrs by Annexin V-FITC/propidium iodide staining based flow cytometric analysis (reference value: 0.66 %); assay type: functional
T47D [2] = assay: Induction of cell cycle arrest in human T47D cells assessed as increase in accumulation at S phase after 24 hrs by propidium iodide/Annexin V staining based FACScan flow cytometry(reference value: 34.62%); assay type: functional
UO-31 = assay: Cytotoxicity against human UO31 assessed as growth inhibition at 10 uM by NCI protocol relative to control; assay type: functional; conditions: read-out: GI
How it was run: (§1)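 Run by the NCI under its standard protocol: one dose of 10 μM against a sixty-line panel from nine human tumour tissues. Result given as percent growth inhibition of treated cells relative to untreated cells.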

T47D [3] = assay: Induction of cell cycle arrest in human T47D cells assessed as increase in accumulation at pre G1 phase after 24 hrs by propidium iodide/Annexin V staining based FACScan flow cytometry(reference value: 2.61%); assay type: functional
HCT-116 = assay: Cytotoxicity against human HCT-116 assessed as growth inhibition at 10 uM by NCI protocol relative to control; assay type: functional; conditions: read-out: GI
How it was run: (§2)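 Run by NCI as a single-dose screen at 10 μM across the sixty-cell-line panel, which covers nine human tumour tissue types. The read-out is percent growth inhibition of treated cells relative to untreated cells.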

T47D [4] = assay: Cytotoxicity against human T-47D assessed as growth inhibition at 10 uM by NCI protocol relative to control; assay type: functional; conditions: read-out: GI; how it was run: as §1
MOLT-4 = assay: Cytotoxicity against human MOLT-4 assessed as growth inhibition at 10 uM by NCI protocol relative to control; assay type: functional; conditions: read-out: GI; how it was run: as §2
IGROV-1 = assay: Cytotoxicity against human IGROVI assessed as growth inhibition at 10 uM by NCI protocol relative to control; assay type: functional; conditions: read-out: GI; how it was run: as §2
SF-539 = assay: Cytotoxicity against human […] assessed as growth inhibition at 10 uM by NCI protocol relative to control; assay type: functional; conditions: read-out: GI; how it was run: as §2
EKVX = assay: Cytotoxicity against human EKVX assessed as growth inhibition at 10 uM by NCI protocol relative to control; assay type: functional; conditions: read-out: GI; how it was run: as §2
T47D [5] = assay: Induction of apoptosis in human T47D cells assessed as late apoptotic cells after 24 hrs by Annexin V-FITC/propidium iodide staining based flow cytometric analysis (reference value: 0.21 %); assay type: functional
HOP-92 = assay: Cytotoxicity against human HOP-92 assessed as growth inhibition at 10 uM by NCI protocol relative to control; assay type: functional; conditions: read-out: GI; how it was run: as §2
UACC-62 = assay: Cytotoxicity against human UACC-62 assessed as growth inhibition at 10 uM by NCI protocol relative to control; assay type: functional; conditions: read-out: GI; how it was run: as §1
T47D [6] = assay: Induction of cell cycle arrest in human T47D cells assessed as increase in accumulation at G0/G1 phase after 24 hrs by propidium iodide/Annexin V staining based FACScan flow cytometry(reference value: 52.59%); assay type: functional
T47D [7] = assay: Induction of apoptosis in human T47D cells assessed as total apoptotic cells after 24 hrs by Annexin V-FITC/propidium iodide staining based flow cytometric analysis (reference value: 2.61 %); assay type: functional
A498 = assay: Cytotoxicity against human A498 assessed as growth inhibition at 10 uM by NCI protocol relative to control; assay type: functional; conditions: read-out: GI; how it was run: as §2
T47D [8] = assay: Cytotoxicity against human T47D cells assessed as reduction in cell viability after 3 hrs by MTT assay
CAKI-1 = assay: Cytotoxicity against human Caki1 assessed as growth inhibition at 10 uM by NCI protocol relative to control; assay type: functional; conditions: read-out: GI; how it was run: as §2
SR = assay: Cytotoxicity against human SR assessed as growth inhibition at 10 uM by NCI protocol relative to control; assay type: functional; conditions: read-out: GI; how it was run: as §1
786-0 = assay: Cytotoxicity against human 786-0 assessed as growth inhibition at 10 uM by NCI protocol relative to control; assay type: functional; conditions: read-out: GI; how it was run: as §2
MDA-MB-468 = assay: Cytotoxicity against human MDA-MB-468 assessed as growth inhibition at 10 uM by NCI protocol relative to control; assay type: functional; conditions: read-out: GI; how it was run: as §2
MCF10 = assay: Cytotoxicity against human MCF10 cells assessed as reduction in cell viability after 3 hrs by MTT assay; conditions: MCF10, 3 h
T47D [9] = assay: Induction of apoptosis in human T47D cells assessed as necrotic cells after 24 hrs by Annexin V-FITC/propidium iodide staining based flow cytometric analysis (reference value: 1.74%); assay type: functional
T47D [10] = assay: Induction of cell cycle arrest in human T47D cells assessed as increase in accumulation at G2/M phase after 24 hrs by propidium iodide/Annexin V staining based FACScan flow cytometry(reference value: 12.79%); assay type: functional
MDA-MB-435 = assay: Cytotoxicity against human MDA-MB-435 assessed as growth inhibition at 10 uM by NCI protocol relative to control; assay type: functional, cell-based; how it was run: as §2

**Q.** Which Activity (T47D [1]) does the source give for O=C(CN1CCN(c2cc(=O)[nH]c3ccc(F)cc23)CC1)Nc1nc(-c2ccccc2)cs1 here?
**A.** 2.31%

**Q.** And the Activity (T47D [2])?
**A.** 52.39%

**Q.** And the inhibition of growth at 10 µM (UO-31)?
**A.** 24.2%

**Q.** And the Activity (T47D [3])?
**A.** 43.05%

**Q.** What about the inhibition of growth at 10 µM (HCT-116) of the same compound?
**A.** 16%

**Q.** And the inhibition of growth at 10 µM (T47D [4])?
**A.** 29.6%

**Q.** And the inhibition of growth at 10 µM (MOLT-4)?
**A.** 13.3%

**Q.** What about the inhibition of growth at 10 µM (IGROV-1) of the same compound?
**A.** 16.1%

**Q.** What about the inhibition of growth at 10 µM (SF-539) of the same compound?
**A.** 13.3%

**Q.** What about the inhibition of growth at 10 µM (EKVX) of the same compound?
**A.** 14.6%

**Q.** And the Activity (T47D [5])?
**A.** 27.88%

**Q.** What about the inhibition of growth at 10 µM (HOP-92) of the same compound?
**A.** 10.9%

**Q.** And the inhibition of growth at 10 µM (UACC-62)?
**A.** 14.4%

**Q.** What about the Activity (T47D [6]) of the same compound?
**A.** 41.31%

**Q.** And the Activity (T47D [7])?
**A.** 43.05%

**Q.** And the inhibition of growth at 10 µM (A498)?
**A.** 27.9%

**Q.** What about the IC50 (T47D [8]) of the same compound?
**A.** 7.2 µM

**Q.** What about the inhibition of growth at 10 µM (CAKI-1) of the same compound?
**A.** 17.4%

**Q.** What about the inhibition of growth at 10 µM (SR) of the same compound?
**A.** 21.2%

**Q.** And the inhibition of growth at 10 µM (786-0)?
**A.** 10.3%

**Q.** And the inhibition of growth at 10 µM (MDA-MB-468)?
**A.** 12.5%

**Q.** What about the IC50 (MCF10) of the same compound?
**A.** 39.4 µM

**Q.** And the Activity (T47D [9])?
**A.** 12.86%

**Q.** And the Activity (T47D [10])?
**A.** 6.3%

**Q.** And the “growth inhibition (GI)” value (MDA-MB-435)?
**A.** inactive
